Assay outcomes: PubChem BioAssay, several laboratories
This is a sample that favours compounds with a hit; in the whole collection about 4.8% have one here.
CHOP UPR activ – apoptotic UPR (CHOP) activation. CHO-CHOP luciferase reporter, luminescence; percent of tunicamycin response over DMSO baseline. activation, % at 10 µM. 0.34% of 330,000 active. AID 449763;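 active means at 10 µM dose, activation of 40% or more, normalized to positive control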
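assay system = CHO CHOP reporter cells | amount = 500 CHO-CHOP cells per well | buffer or medium = F12 with 10% FBS | incubation = 16-18 h cell attachment, then 6 h compound exposure, 37 °C | detection = luminescence read with Steady-Glo | read-out = percent activation relative to tunicamycin control | controls = tunicamycin high control, DMSO low control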
Mdm2 MdmX PPI – disrupts the human Mdm2-MdmX interaction; O15151+Q00987; SaOS-2 split-luciferase Mdm2/MdmX complementation, luminescence; inhibition, % at 8 µM; 3% of 330,000 active; AID 485346;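 active means inhibition of at least 50% at 8 µM in the primary screen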
Beta apoptosis – beta cell apoptosis inhibition. INS-1E cytokine-induced death, ATP luminescence, 48 h; percent of positive-control rescue, neutral wells zero. 0.8% of 300,000 active. protection from apoptosis, % (test concentration not listed);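 active means Every replicate reaches about 75%, or at least half do and their mean reaches it too, limit read from the data; inconclusive means At least half of replicates reach the limit but their mean does not; inactive means Under half of replicates reach the limit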;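 further: higher means more ATP so stronger rescue from cytokine killing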
CSC inhib – cancer stem cell inhibition | cancer stem cell-like cells viability, luminescence | inhibition, % at 7.5 µM | 1.1% of 300,000 active | AID 2717; in the data active means inhibition above about 75%; inconclusive means no clear call, values can overlap the other calls; tested in HMLE shEcad cells
SKKanGAS inh – blocks kanamycin growth of S. pyogenes SKKanGAS strain; AID 1662; 1.3% of 300,000 active; inhibition, % at 7.5 µM; BacTiter-Glo, 6 h;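 active means mean replicate score, as percent of positive control median, at least 50; inconclusive means mean below 50 but one replicate at or above 50; inactive means mean and every replicate below 50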;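 further: strain carries kanamycin resistance gene driven by streptokinase promoter and grows in 40 µg/ml kanamycin; loss of luminescence reflects streptokinase promoter inhibition or plain growth inhibition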
UPR XBP1 act – activators of adaptive arm of unfolded protein response (XBP1) | 0.33% of 330,000 active | CHO-XBP1 luciferase reporter, IRE1-XBP1 UPR activation, luminescence; percent of tunicamycin response, DMSO as zero | activation, % at 20 µM | AID 463104;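 active means versus positive control, 20 µM dose yields 30% or more activation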
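Material: IRE1-XBP1 luciferase reporter CHO line / Quantity: one thousand reporter cells per well / Buffer or medium: F12 with 10% serum / Compound: 20 µM single concentration, DMSO 1% / Times: 6 h treatment, 37 °C / Detection: Steady-Glo luciferase glow luminescence, 10 min after reagent addition / Benchmarks: tunicamycin high, DMSO low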
Mdm2 MdmX conf – human Mdm2/MdmX binding inhibition, confirmed; shares compounds with Mdm2 MdmX PPI; inhibition, % at 8 µM; 55% of 10,000 active; luminescent assay; AID 489028; in the data active means inhibition above about 40%
FLuc counter – full-length luciferase inhibition in Mdm2/MdmX counter-screen | shares compounds with Mdm2 MdmX PPI | SaOS-2 full-length luciferase counterscreen, luminescence | inhibition, % at 8 µM | 77% of 6,200 active | AID 504607;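 active means mean inhibition at 8 µM reaching about 37%, which flags the compound as non-specific, limit read from the data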;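 further: p53-null SaOS-2 cells with luciferase driven by a doxycycline-inducible promoter; compound on cells about two nights before reading with doxycycline added after day one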
A number is an active result; 0 = inactive; ? = inconclusive; - = no result shown.

SMILES	CHOP UPR activ	Mdm2 MdmX PPI	Beta apoptosis	CSC inhib	SKKanGAS inh	UPR XBP1 act	Mdm2 MdmX conf	FLuc counter
Cc1oc(-c2ccccc2Cl)nc1Cn1cccc1C1=NC(c2ccccc2)CO1 (stereo unspecified)	0	55.5	0	0	?	0	57.0	89.8
N=c1c2c(ncn1CCCO)Oc1ccc3ccccc3c1C2c1ccccc1 (stereo unspecified)	0	58	111	0	0	0	0	-
CCOc1ccc2[nH]c3c(NCC(C)C)ncnc3c2c1	0	0	0	0	0	0	-	-
COc1cc([N+](=O)[O-])cc(/C=N/NC(=O)c2cccnc2)c1O	0	55	0	0	88	0	52	51
CC1=Nc2cc(C(=O)N3CCCC3)ccc2Sc2c(C)ccc(C)c21	0	90	0	0	0	0	67	0
CCn1c(C)cc(C(=O)COC(=O)c2ccccc2[N+](=O)[O-])c1C	0	96	0	0	-	0	96	53
COc1ccc(C2C3=C(CC(C)(C)CC3=O)Oc3ncn(CC(C)C)c(=N)c32)cc1 (stereo unspecified)	0	0	0	0	0	0	-	-
Cc1ccc(S(=O)(=O)N2CCC(C(=O)OCC(=O)NC(C)c3ccc(F)cc3)CC2)cc1C (stereo unspecified)	0	0	0	0	-	0	-	-
O=C(CCNS(=O)(=O)c1ccccc1)N1CCC(Cc2ccccc2)CC1	0	0	0	0	0	0	-	-
O=c1c(NCCc2ccc(Cl)cc2)c(-c2ccccc2)c1=O	0	0	0	0	0	0	-	-
CC1(C)CCCN(Cc2c(O)ccc3c(=O)c(-c4nc5ccccc5s4)c(N)oc23)C1	0	0	0	?	0	0	-	-
Cc1[nH]c2ccccc2c1C(O)CN1CCN(c2cccc(C(F)(F)F)c2)CC1 (stereo unspecified)	0	59.1	0	0	0	0	0	-
Cn1nc([N+](=O)[O-])nc1S(C)(=O)=O	0	0	-	-	0	0	-	-
O=C(NC(=S)Nc1cccc2[nH]ncc12)c1ccccc1	0	0	0	0	0	0	-	-
Cn1c(SCC(=O)Nc2cc(Cl)cc(Cl)c2)nnc1-c1ccc2nonc2c1	0	71	0	0	0	0	0	-
Cc1sc2ncnc(N3CCC(C(=O)Nc4ccc(S(N)(=O)=O)cc4)CC3)c2c1C	0	61	0	-	-	0	43	72
N=c1c2c(ncn1CCCO)Oc1c(ccc3ccccc13)C2c1ccccc1 (stereo unspecified)	0	62	0	0	0	0	0	-
COc1cc(/C=C2/C(=O)N(C)C(=S)N2C)ccc1OCc1cccc(F)c1	0	88	0	0	0	0	0	-
COc1cc(C(=O)Nc2cccc(NC(=O)c3cccs3)c2)cc(OC)c1OC	0	0	0	0	0	0	-	-
Cc1ccccc1C(C)NS(=O)(=O)c1ccc2c(c1)OCCO2 (stereo unspecified)	0	0	0	0	-	0	-	-
CC(c1ccco1)N(C(=O)c1ccc(Cl)c([N+](=O)[O-])c1)c1ccccn1 (stereo unspecified)	0	0	0	0	0	0	-	-
COc1ccc(C(=O)NCCNc2ccccc2[N+](=O)[O-])cc1	0	0	0	0	0	0	-	-
CC1CN(C(=O)CN(C)S(=O)(=O)c2ccc3ccccc3c2)CC(C)O1 (stereo unspecified)	0	0	0	0	0	0	-	-
COc1ccc2c(c1[N+](=O)[O-])CCC/C2=N/OC(=O)c1cccc2ccccc12	0	52	0	0	0	0	0	-
CC(C)C[C@H](NC(=O)c1nc[nH]c1C(=O)N1CCN(C(=O)OC(C)(C)C)CC1)C(=O)OC(C)(C)C	0	90.9	0	0	0	0	80.6	52.6
SMILES	CHOP UPR activ	Mdm2 MdmX PPI	Beta apoptosis	CSC inhib	SKKanGAS inh	UPR XBP1 act	Mdm2 MdmX conf	FLuc counter
Cc1cc(CN(C)C(=O)C2CCC(=O)N(CCc3cccc(F)c3)C2)on1 (stereo unspecified)	0	0	0	0	0	0	-	-
Cc1c(Cc2ccc3c(c2)OCO3)sc(NC(=O)C(C)(C)C)c1C#N	0	58	0	0	0	0	0	-
CCN1CCN(Cc2ccc(NC(=O)c3cc(NC(=O)c4cc5cccc(OC)c5o4)cc(OC)c3)cc2C(F)(F)F)CC1	0	98	0	-	0	0	0	-
CCCc1ccc(C2C3=C(CC(C)(C)CC3=O)NC3=C2C(=O)c2ccccc23)cc1 (stereo unspecified)	0	76	0	89	0	0	0	-
COc1cccc(N(C(=O)Cn2nnc(-c3ccc(Cl)cc3)n2)C(C(=O)NCC2CCCO2)c2ccc(C)cc2)c1 (stereo unspecified)	0	56	0	0	0	0	0	-
CCCCN1CC(=O)N2[C@H]3c4ccc(OC)cc4OC[C@@H]3[C@H](C(=O)OCC)[C@]2(C)C1=O	0	0	0	0	-	0	-	-
C=C1CCC[C@]2(C)C[C@H]3OC(=O)C(CN4CCCCC4CO)[C@H]3CC12 (stereo partly specified)	0	66	0	0	0	0	55	38
NS(=O)(=O)c1ccc(NC(=O)NC2CC(=O)N(c3ccc4c(c3)OCCO4)C2)cc1 (stereo unspecified)	0	0	0	0	0	0	-	-
Cc1nnc(NC(=O)CCS(=O)(=O)c2ccccc2)s1	0	0	0	0	0	0	-	-
COc1ccc(C(C)C)cc1S(=O)(=O)NC1CCCC1	0	0	0	0	0	0	-	-
C=CCN(c1ccccc1)S(=O)(=O)c1cccc(C(=O)Nc2ncccc2O)c1	0	0	0	0	0	0	-	-
O=C(Nc1ccccc1)/C(=C/c1ccc([N+](=O)[O-])cc1)NC(=O)c1ccco1	0	67.4	-	0	0	0	0	-
CSc1cc(-c2ccccc2)n(C)c(=O)c1C#N	0	0	0	0	0	0	-	-
Cc1ccc(NC(=O)Cn2cnc3ccccc32)cc1C	0	0	0	0	0	0	-	-
O=C(CCSc1nc2ccccc2s1)N/N=C/c1c(O)ccc2ccccc12	0	82.4	84.6	79.7	0	0	82.2	0
CCN1C(=O)[C@@H]2[C@@H](c3ccc(SC4CCCCC4)c(OC)c3)N3CCC[C@@]3(C(=O)OC)[C@@H]2C1=O	0	0	0	0	-	0	-	-
CN(C)S(=O)(=O)c1ccc2c(c1)nc(CCC(=O)NCCc1ccc(Cl)cc1)n2C	0	0	0	0	0	0	-	-
Cc1ccc(CNC(=O)Cc2csc(Nc3nc(=S)[nH]c4ccccc34)n2)cc1	0	57.3	0	0	0	0	42.5	101.5
CCOC(=O)N1CCN(S(=O)(=O)c2ccc(C(=O)N(CCN(CC)CC)c3nc4c(C)cccc4s3)cc2)CC1	0	0	0	0	0	0	-	-
